Active and inactive are the calls of the source. The rule behind the calls is not given here. Where a SMILES comes first, the peptide text is derived from it. Bridges are numbered along the chain shown (N, C = ends). [ ]: non-standard residue; d: D form. Pro(3S-OH) = O=C(O)[C@H]1NCC[C@@H]1O; pGlu = O=C1CC[C@@H](C(=O)O)N1

From ChEMBL document CHEMBL1154792, “chi-Conopeptide pharmacophore development: toward a novel class of norepinephrine transporter inhibitor (Xen2174) for pain” (J Med Chem, 2009) come the findings set out here.

The target of this experiment is Sodium-dependent noradrenaline transporter (Homo sapiens, UniProt P23975). Put plainly: Displacement of [3H]nisoxetine from human NET expressed in COS7 cells. Format: cell-based. The settings on record: COS-7. In outline: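 Membranes from COS-7 cells transfected with human NET were incubated with [3H]nisoxetine (4.3 nM) with or without peptide (1 nM to 100 μM, triplicate) for 1 h at RT. Filter-retained radioactivity was counted by liquid scintillation, and values are given as pIC50. Data are means of 2–5 experiments in triplicate; peptide concentration was set by calibrated HPLC at 214 nm.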
Sodium-dependent noradrenaline transporter, sequence (P23975 whole entry): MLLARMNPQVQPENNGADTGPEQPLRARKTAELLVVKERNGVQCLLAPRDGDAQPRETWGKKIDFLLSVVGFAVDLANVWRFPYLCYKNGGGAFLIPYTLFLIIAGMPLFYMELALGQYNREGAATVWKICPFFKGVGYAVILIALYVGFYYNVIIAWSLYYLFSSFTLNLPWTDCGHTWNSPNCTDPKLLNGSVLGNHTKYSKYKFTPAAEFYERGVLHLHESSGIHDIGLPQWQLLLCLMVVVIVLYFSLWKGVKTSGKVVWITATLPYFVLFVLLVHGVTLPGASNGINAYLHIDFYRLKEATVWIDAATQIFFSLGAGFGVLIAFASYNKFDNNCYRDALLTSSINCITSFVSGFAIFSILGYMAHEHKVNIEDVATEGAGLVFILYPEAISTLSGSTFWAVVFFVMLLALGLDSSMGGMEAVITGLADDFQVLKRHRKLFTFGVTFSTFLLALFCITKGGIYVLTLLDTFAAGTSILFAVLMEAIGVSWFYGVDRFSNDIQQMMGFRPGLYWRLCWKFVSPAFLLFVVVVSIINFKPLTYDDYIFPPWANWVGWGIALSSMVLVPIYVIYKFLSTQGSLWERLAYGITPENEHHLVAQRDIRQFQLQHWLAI
Take `COc1ccc(C[C@@H]2NC(=O)CNC(=O)[C@@H]3CSSC[C@H](NC(=O)[C@H](CC(C)C)NC(=O)[C@H](CCCCN)NC2=O)C(=O)N[C@@H](Cc2cnc[nH]2)C(=O)N2CC[C@H](O)[C@H]2C(=O)N[C@H](C(=O)O)CSSC[C@H](NC(=O)[C@@H](NC(=O)CNC(=O)[C@@H]2CCC(=O)N2)C(C)C)C(=O)N3)c(OC)c1`: the result was inactive.
The result for `CC(C)C[C@@H]1NC(=O)[C@H](CCCCN)NC(=O)[C@H](Cc2ccc(O)cc2)NC(=O)CNC(=O)[C@@H]2CSSC[C@H](NC1=O)C(=O)N[C@@H](Cc1ccccc1)C(=O)N1CC[C@H](O)[C@H]1C(=O)N[C@H](C(=O)O)CSSC[C@H](NC(=O)[C@@H](NC(=O)CNC(=O)[C@@H]1CCC(=O)N1)C(C)C)C(=O)N2` ([pGlu]GVCCGYKLCF[Pro(3S-OH)]C-OH; disulfide 4-13, 5-10) reads “Active”; that for `CC(C)C[C@@H]1NC(=O)[C@H](CCCCN)NC(=O)[C@H](Cc2ccc(O)cc2)NC(=O)CNC(=O)[C@@H]2CSSC[C@H](NC1=O)C(=O)N[C@@H](Cc1cnc[nH]1)C(=O)N1CC[C@H](O)[C@H]1C(=O)N[C@H](C(=O)O)CSSC[C@@H](NC(=O)[C@@H](NC(=O)CNC(=O)[C@@H]1CCC(=O)N1)C(C)C)C(=O)N2`, “inactive”; that for `CC(C)[C@H](NC(=O)CNC(=O)[C@@H]1CCC(=O)N1)C(=O)N[C@H]1CSSC[C@@H](C(=O)O)NC(=O)[C@@H]2[C@@H](O)CCN2C(=O)[C@H](Cc2cnc[nH]2)NC(=O)[C@@H]2CSSC[C@H](NC1=O)C(=O)NCC(=O)N[C@@H](Cc1ccc(O)cc1)C(=O)N[C@@H](CCCCN)C(=O)N[C@@H](C(C)C)C(=O)N2` ([pGlu]GVCCGYKVCH[Pro(3S-OH)]C-OH; disulfide 4-13, 5-10), “inactive”.
The value for `CC(C)C[C@@H]1NC(=O)[C@H](CCCCN)NC(=O)[C@H](Cc2ccc(O)cc2)NC(=O)CNC(=O)[C@H]2CSSC[C@@H](NC1=O)C(=O)N[C@@H](Cc1cnc[nH]1)C(=O)N1CC[C@H](O)[C@H]1C(=O)N[C@H](C(=O)O)CSSC[C@H](NC(=O)[C@@H](NC(=O)CNC(=O)[C@@H]1CCC(=O)N1)C(C)C)C(=O)N2` was “inactive”; that for `CC(C)C[C@@H]1NC(=O)[C@H](CCCCN)NC(=O)[C@H](Cc2ccccc2)NC(=O)CNC(=O)[C@@H]2CSSC[C@H](NC1=O)C(=O)N[C@@H](Cc1cnc[nH]1)C(=O)N1CC[C@H](O)[C@H]1C(=O)N[C@H](C(=O)O)CSSC[C@H](NC(=O)[C@@H](NC(=O)CNC(=O)[C@@H]1CCC(=O)N1)C(C)C)C(=O)N2` ([pGlu]GVCCGFKLCH[Pro(3S-OH)]C-OH; disulfide 4-13, 5-10) was “inactive”.
As to `CC(C)C[C@@H]1NC(=O)[C@H](CCCCN)NC(=O)[C@H](Cc2ccc(O)cc2)NC(=O)CNC(=O)[C@@H]2CSSC[C@@H](NC1=O)C(=O)N[C@@H](Cc1cnc[nH]1)C(=O)N1CC[C@H](O)[C@H]1C(=O)N[C@H](C(=O)O)CSSC[C@H](NC(=O)[C@@H](NC(=O)CNC(=O)[C@@H]1CCC(=O)N1)C(C)C)C(=O)N2`, the result was inactive.
The result for `CC(C)C[C@@H]1NC(=O)[C@H](CCCCN)NC(=O)[C@H](CCC(N)=O)NC(=O)CNC(=O)[C@@H]2CSSC[C@H](NC1=O)C(=O)N[C@@H](Cc1cnc[nH]1)C(=O)N1CC[C@H](O)[C@H]1C(=O)N[C@H](C(=O)O)CSSC[C@H](NC(=O)[C@@H](NC(=O)CNC(=O)[C@@H]1CCC(=O)N1)C(C)C)C(=O)N2` ([pGlu]GVCCGQKLCH[Pro(3S-OH)]C-OH; disulfide 4-13, 5-10) reads “inactive”; that for `CC(C)C[C@@H]1NC(=O)[C@H](CCCCN)NC(=O)[C@H](Cc2ccc(O)cc2)NC(=O)CNC(=O)[C@@H]2CSSC[C@H](NC1=O)C(=O)N[C@@H](Cc1c[nH]c3ccccc13)C(=O)N1CC[C@H](O)[C@H]1C(=O)N[C@H](C(=O)O)CSSC[C@H](NC(=O)[C@@H](NC(=O)CNC(=O)[C@@H]1CCC(=O)N1)C(C)C)C(=O)N2` ([pGlu]GVCCGYKLCW[Pro(3S-OH)]C-OH; disulfide 4-13, 5-10), “Active”.
